# High-throughput results deposited in PubChem BioAssay by Johns Hopkins Ion Channel Center.
# MrgX1 agonist = agonists of human MrgX1 receptor, primary screen, HEK293 cells, Fluo-4 calcium flux | Mas-related G-protein coupled receptor member X1 (Homo sapiens), Q96LB2 | Fluo-4 calcium fluorescence, agonist mode; stronger effect = higher value | B-score at 10 µM | 0.44% of 310,000 active;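 active = calcium response B-score plate-corrected fluorescence ratio at least 3 library SD, with starting fluorescence B-score inside 5 SD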
#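 times = overnight plating, then 30 min 37 °C plus 30 min room-temperature dye loading | assay system = stable human MrgX1 HEK293 cell line | input = fifteen thousand cells per well | signal = kinetic calcium dye fluorescence, Fluo-4 NW | dosing = compound delivered in addition one of three | read-out = B-scored fluorescence response ratio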
# MrgX1 antag = antagonists of human MrgX1 receptor, primary screen, HEK293 cells, Fluo-4 calcium flux; Mas-related G-protein coupled receptor member X1 (Homo sapiens), Q96LB2; BAM8-22 antagonism; stronger effect = lower value; B-score at 10 µM; 1.3% of 310,000 active; AID 588676, 2011;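 active = calcium-response B-score plate-corrected more than 3 library SD below zero, starting fluorescence within 5 deviations, no agonist response on first addition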;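 note: peak minus trough fluorescence over baseline after final BAM8-22 challenge near maximal dose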
# RGS4 pot = RGS4 potentiators or activators, primary screen, cell-based, HEK293 M3R inducible RGS4, calcium flux; carbachol calcium flux Fluo4; stronger effect = lower value; B-score at 10 µM; 0.92% of 310,000 active;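 active = B-score of the integrated calcium signal more than 4 SD below the library mean, with starting fluorescence not abnormally high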;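 note: negative B-score means reduced calcium response which marks RGS4 activation or potentiation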
#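 System: HEK293 FlpIn-TREx cells, stable M3R, doxycycline-inducible RGS4. Timing: overnight RGS4 induction, 30 min dye load 37 °C, 20 min compound RT. Also added: carbachol, ECmax concentration. Measured by: Fluo4 fluorescence kinetic imaging of calcium. Evaluation: integrated calcium ratio converted to B score.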
# MrgX1 PAM = positive allosteric modulators of MrgX1, primary screen, HEK293 cells, Fluo-4 calcium flux | Mas-related G-protein coupled receptor member X1 (Homo sapiens), Q96LB2 | FDSS; stronger effect = higher value | B-score at 10 µM | 0.63% of 310,000 active | AID 588675, 2011;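 active = plate-corrected calcium response at least 3 library SD above typical, normal starting fluorescence, not activating the receptor alone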;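 note: compound read alongside a low EC10 to EC30 dose of BAM8-22 agonist; peak minus trough fluorescence over baseline measured at the second addition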
# RGS4 inh = RGS4 inhibitors, primary screen, cell-based, HEK293 M3R inducible RGS4, calcium flux. B-score at 10 µM. Regulator of G-protein signaling 4 (Homo sapiens), P49798. Fluo-4 calcium flux; stronger effect = higher value; triggered by carbachol at its EC20. 0.45% of 310,000 active;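 active = B-score, a plate-corrected calcium signal, over three deviations above library mean, with baseline fluorescence within five deviations of library mean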;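 note: RGS4 expression induced by doxycycline in cells with stable M3 receptor; B-score is computed from the integrated fluorescence ratio over baseline after carbachol; higher B-score means a larger calcium signal and so more RGS4 inhibition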
# Target sequence (P49798 whole entry, looked up): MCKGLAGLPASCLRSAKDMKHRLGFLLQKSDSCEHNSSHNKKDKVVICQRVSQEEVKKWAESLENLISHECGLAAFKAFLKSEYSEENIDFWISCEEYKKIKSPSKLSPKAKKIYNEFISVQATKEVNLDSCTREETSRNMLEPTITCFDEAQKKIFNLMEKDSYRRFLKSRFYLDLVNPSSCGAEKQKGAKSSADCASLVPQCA
# RGS4 act valid = reduced carbachol calcium response, RGS4-induced M3R cells, confirmation, RGS4 activator project, cell-based, HEK293 M3R/RGS4 inducible, calcium flux, duplicate; shares compounds with RGS4 pot; carbachol calcium flux Fluo4; inhibition, % at 10 µM; 89% of 1,100 active; AID 602282, 2012;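 active = inhibition above 3 SD of the buffer control wells, cut at about 41% in these data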;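 note: signal is the integrated peak-minus-minimum Fluo4 fluorescence over baseline ratio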
# RGS4 act ctr = RGS4 activator counter-screen hit in non-induced cells. inhibition, % at 10 µM. 82% of 1,100 active. HEK293 M3R non-induced RGS4, Fluo4 calcium flux; after carbachol challenge at its EC90. shares compounds with RGS4 pot;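 active = inhibition exceeding 3 SD of buffer-only control wells, cut at about 26% in these data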;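 note: percent drop in integrated peak-minus-baseline over baseline Fluo4 ratio after carbachol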
# An asterisk follows results filed as active; i = inactive; · = no result given. Hits are enriched below; roughly 3.5% of the tested compounds scored in any of these assays.
SMILES,MrgX1 agonist,MrgX1 antag,RGS4 pot,MrgX1 PAM,RGS4 inh,RGS4 act valid,RGS4 act ctr
COc1cc(C)c(C(C)C)cc1S(=O)(=O)N1CCOCC1,i,i,-8.83*,i,i,0.0,0.0
CCN1CCN(Cc2cccc(Oc3ccccc3)c2)CC1,i,i,-8.01*,i,i,61.5*,83.8*
CC1(C)Cc2ccccc2-c2nc(NCCCO)[nH]c(=O)c21,i,i,i,i,i,·,·
CC(C)C(=O)N1CCN(c2ccccc2NC(=O)c2ccco2)CC1,i,i,i,i,i,·,·
CCOC(=O)c1c(C)[nH]c(C)c1S(=O)(=O)NCCc1ccco1,i,i,i,i,i,·,·
CCN(CC)c1ccc(C=Nc2ccccc2)c(O)c1,i,i,i,i,i,·,·
O=C(O)[C@@H]1CC(O)CN1C(=O)CCc1c[nH]c2ccccc12 (stereo partly specified),i,i,i,i,i,·,·
O=C1C(Cl)=C(NCCCO)C(=O)c2ccccc21,i,i,i,i,i,·,·
O=c1c2ccccc2nc(/C=C/c2cc(Br)ccc2O)n1CCO,i,i,i,i,i,·,·
CC(=O)N1CCC(C(=O)Nc2ccc(S(=O)(=O)NCCc3ccccc3)cc2)CC1,i,i,i,i,i,·,·
CN(CC1CCCN(CCc2ccc(F)cc2)C1)C(=O)CCC(N)=O (stereo unspecified),i,i,i,i,i,·,·
COc1ccc(CCNC(=O)C(=O)NCC2CCCN2S(=O)(=O)c2ccccc2)cc1 (stereo unspecified),i,i,-12.1*,i,i,87.5*,54.3*
COc1ccc(-c2csc3ncnc(N4CCN(c5ccccc5Cl)CC4)c23)cc1,i,i,-8.57*,i,i,75.5*,83.8*
CC12CCC(C(=O)Nc3ccccc3)(C/C1=N\O)C2(C)C (stereo unspecified),i,i,i,i,i,·,·
Nc1c(C(=O)OCC2CCCO2)c2nc3ccccc3nc2n1C1CCCC1 (stereo unspecified),i,i,i,i,i,·,·
COc1ccc(-c2csc3ncnc(N4CCN(c5ccccc5)CC4)c23)cc1,i,i,-8.35*,i,i,88.0*,83.8*
CN(C)CC#CCOC(c1ccccc1)c1ccccc1,i,i,-8.93*,i,i,92.5*,71.8*
Cc1ccc(C2N(c3ccccc3)C(=S)N3CCCN23)cc1 (stereo unspecified),i,i,-11*,i,i,93.5*,90.8*
O=C(COC(=O)c1cc(F)cc(F)c1)NCCCc1ccccc1,i,i,i,i,i,·,·
CCC(C)NC(=O)C1c2ccccc2C(=O)N1Cc1ccccc1OC (stereo unspecified),i,i,i,i,i,·,·
COc1ccccc1NC(=O)Nc1nc(CC(=O)N2CCN(c3ccc(F)cc3)CC2)cs1,i,i,-8.25*,i,i,55.5*,0.0
CN(CCOC(=O)C1c2ccccc2Oc2ccccc21)C(C)(C)C,i,i,-7.88*,i,i,93.0*,96.3*
Cc1c(C(=O)N2CCC(C)CC2)oc2ccc3c(c12)C(O)CC1(CCCCC1)O3 (stereo unspecified),i,i,i,i,i,·,·
Brc1cccc(-c2cnc3n2CCCCC3)c1,i,i,-7.89*,i,i,84.0*,55.8*
CN1CCc2c(sc3c2C(=O)NC(c2cccc(OC(=O)c4cccs4)c2)N3)C1 (stereo unspecified),i,i,i,i,i,·,·
